From ChEMBL document CHEMBL4052636, “Design, synthesis and biological evaluation of some novel sulfonamide derivatives as apoptosis inducers” (Eur J Med Chem, 2017)

Assays:
Caco-2 [1] = assay: Cytotoxicity against human Caco2 cells assessed as surviving fraction at 1 uM after 24 hrs by MTT assay relative to control; assay type: functional
Procedure, shortened: (§1)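 Caco-2 cells were kept as monolayers in RPMI-1640 with 10% FBS, 100 U/mL penicillin and streptomycin, at 37 C in humidified 5% CO2. Cells were treated for 24 h at concentrations spanning […], and viability was read by the colorimetric MTT (Mosmann) method. Percent relative viability and IC50 were fitted in Prism.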

Caco-2 [2] = assay: Cytotoxicity against human Caco2 cells assessed as surviving fraction at 10 uM after 24 hrs by MTT assay relative to control; assay type: functional; procedure, shortened: as §1
Caco-2 [3] = assay: Cytotoxicity against human Caco2 cells assessed as surviving fraction at 25 uM after 24 hrs by MTT assay relative to control; assay type: functional; procedure, shortened: as §1
Caco-2 [4] = assay: Cytotoxicity against human Caco2 cells assessed as surviving fraction at 50 uM after 24 hrs by MTT assay relative to control; assay type: functional; procedure, shortened: as §1
Caco-2 [5] = assay: Cytotoxicity against human Caco2 cells assessed as surviving fraction at 100 uM after 24 hrs by MTT assay relative to control; assay type: functional; procedure, shortened: as §1
Caco-2 [6] = assay: Cytotoxicity against human Caco2 cells assessed as cell viability after 24 hrs by MTT assay; assay type: functional, cell-based; settings: Caco-2, 24 h; procedure, shortened: as §1
Caco-2 [7] = assay: Induction of apoptosis in human Caco2 cells assessed as Fas-ligand concentration at 0.15 uM after 24 hrs by FASL-based ELISA (reference value: 20.5 pg/ml); assay type: functional
Caco-2 [8] = assay: Induction of apoptosis in human Caco2 cells assessed as Fas-ligand concentration at 0.3 uM after 24 hrs by FASL-based ELISA (reference value: 20.5 pg/ml); assay type: functional
Caco-2 [9] = assay: Induction of apoptosis in human Caco2 cells assessed as Fas-ligand concentration at 0.6 uM after 24 hrs by FASL-based ELISA (reference value: 20.5 pg/ml); assay type: functional
Caco-2 [10] = assay: Induction of apoptosis in human Caco2 cells assessed as caspase-3 concentration at 0.6 uM after 24 hrs by colorimetric analysis (reference value: 0.193 nmol/ml); assay type: functional
Caco-2 [11] = assay: Induction of apoptosis in human Caco2 cells assessed as caspase-3 concentration at 0.3 uM after 24 hrs by colorimetric analysis (reference value: 0.193 nmol/ml); assay type: functional
Caco-2 [12] = assay: Induction of apoptosis in human Caco2 cells assessed as caspase-3 concentration at 0.15 uM after 24 hrs by colorimetric analysis (reference value: 0.193 nmol/ml); assay type: functional
Caco-2 [13] = assay: Induction of apoptosis in human Caco2 cells assessed as Fas-ligand concentration at 31.5 uM after 24 hrs by FASL-based ELISA (reference value: 20.5 pg/ml); assay type: functional
Caco-2 [14] = assay: Induction of apoptosis in human Caco2 cells assessed as Fas-ligand concentration at 63.5 uM after 24 hrs by FASL-based ELISA (reference value: 20.5 pg/ml); assay type: functional
Caco-2 [15] = assay: Induction of apoptosis in human Caco2 cells assessed as Fas-ligand concentration at 100 uM after 24 hrs by FASL-based ELISA (reference value: 20.5 pg/ml); assay type: functional
Caco-2 [16] = assay: Induction of apoptosis in human Caco2 cells assessed as caspase-3 concentration at 31 uM after 24 hrs by colorimetric analysis (reference value: 0.193 nmol/ml); assay type: functional
Caco-2 [17] = assay: Induction of apoptosis in human Caco2 cells assessed as caspase-3 concentration at 62.3 uM after 24 hrs by colorimetric analysis (reference value: 0.193 nmol/ml); assay type: functional
Caco-2 [18] = assay: Induction of apoptosis in human Caco2 cells assessed as caspase-3 concentration at 100 uM after 24 hrs by colorimetric analysis (reference value: 0.193 nmol/ml); assay type: functional
Caco-2 [19] = assay: Induction of apoptosis in human Caco2 cells assessed as Fas-ligand concentration at 62 uM after 24 hrs by FASL-based ELISA (reference value: 20.5 pg/ml); assay type: functional
Procedure, shortened: (§2)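 Caco-2 cells were grown in RPMI-1640 with 10% FBS, penicillin and streptomycin at 37 C under 5% CO2. Cells were exposed to the test agent for 24 h. Fas-ligand in the cells was then measured with a colorimetric human FASL ELISA kit and reported as pg/mL against an untreated control.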

Caco-2 [20] = assay: Induction of apoptosis in human Caco2 cells assessed as Fas-ligand concentration at 31 uM after 24 hrs by FASL-based ELISA (reference value: 20.5 pg/ml); assay type: functional; procedure, shortened: as §2
Caco-2 [21] = assay: Induction of apoptosis in human Caco2 cells assessed as Fas-ligand concentration at 15 uM after 24 hrs by FASL-based ELISA (reference value: 20.5 pg/ml); assay type: functional; procedure, shortened: as §2
Caco-2 [22] = assay: Induction of apoptosis in human Caco2 cells assessed as caspase-3 concentration at 15 uM after 24 hrs by colorimetric analysis (reference value: 0.193 nmol/ml); assay type: functional
Caco-2 [23] = assay: Induction of apoptosis in human Caco2 cells assessed as caspase-3 concentration at 62 uM after 24 hrs by colorimetric analysis (reference value: 0.193 nmol/ml); assay type: functional

SMILES	Ratio (Caco-2 [1])	Ratio (Caco-2 [2])	Ratio (Caco-2 [3])	Ratio (Caco-2 [4])	Ratio (Caco-2 [5])	IC50 (Caco-2 [6])	further results
COc1ccc(-c2onc3nc(Nc4ccc(S(N)(=O)=O)cc4)sc23)cc1	0.412	0.401	0.317	0.229	0.228	559 nM	–
NS(=O)(=O)c1ccc(NC2=NC(=O)/C(=C/c3ccccc3)S2)cc1	0.348	0.182	0.133	0.422	0.068	334 nM	Activity (Caco-2 [7]): 445.2 pg/mL; Activity (Caco-2 [8]): 775.2 pg/mL; Activity (Caco-2 [9]): 706.12 pg/mL; Activity (Caco-2 [10]): 0.37 nmol/mL; Activity (Caco-2 [11]): 0.38 nmol/mL; Activity (Caco-2 [12]): 0.43 nmol/mL
NS(=O)(=O)c1ccc(Nc2nc3nc(=O)[nH]c(-c4ccc(Cl)cc4)c3s2)cc1	0.519	0.603	0.112	0.156	0.073	12700 nM	–
COc1ccc(-c2[nH]c(=S)nc3nc(Nc4ccc(S(N)(=O)=O)cc4)sc23)cc1	0.444	0.344	0.299	0.186	0.169	667 nM	–
NS(=O)(=O)c1ccc(NC2=NC(=O)/C(=C/c3ccc(Cl)cc3)S2)cc1	0.285	0.314	0.113	0.086	0.153	667 nM	–
NS(=O)(=O)c1ccc(Nc2nc3noc(-c4ccccc4)c3s2)cc1	0.442	0.335	0.304	0.295	0.456	669 nM	–
COc1ccc(-c2[nH]c(=O)nc3nc(Nc4ccc(S(N)(=O)=O)cc4)sc23)cc1	0.477	0.362	0.473	0.257	0.167	667 nM	–
COc1ccc(/C=C2\SC(Nc3ccc(S(N)(=O)=O)cc3)=NC2=O)cc1	0.281	0.179	0.466	0.416	0.485	1330 nM	–
NS(=O)(=O)c1ccc(Nc2nc3noc(-c4ccc(Cl)cc4)c3s2)cc1	0.319	0.248	0.219	0.202	0.197	333 nM	Activity (Caco-2 [7]): 111.3 pg/mL; Activity (Caco-2 [8]): 147.5 pg/mL; Activity (Caco-2 [9]): 312.2 pg/mL; Activity (Caco-2 [10]): 0.407 nmol/mL; Activity (Caco-2 [11]): 0.409 nmol/mL; Activity (Caco-2 [12]): 0.366 nmol/mL
NS(=O)(=O)c1ccc(Nc2nc3nc(=S)[nH]c(-c4ccccc4)c3s2)cc1	0.304	0.223	0.234	0.223	0.135	333 nM	Activity (Caco-2 [7]): 115.5 pg/mL; Activity (Caco-2 [8]): 165.7 pg/mL; Activity (Caco-2 [9]): 307.5 pg/mL; Activity (Caco-2 [10]): 0.364 nmol/mL; Activity (Caco-2 [11]): 0.34 nmol/mL; Activity (Caco-2 [12]): 0.35 nmol/mL
NS(=O)(=O)c1ccc(Nc2nc3nc(=S)[nH]c(-c4ccc(Cl)cc4)c3s2)cc1	0.433	0.456	0.338	0.339	0.276	333 nM	Activity (Caco-2 [7]): 312.4 pg/mL; Activity (Caco-2 [8]): 309.4 pg/mL; Activity (Caco-2 [9]): 641.8 pg/mL; Activity (Caco-2 [10]): 0.37 nmol/mL; Activity (Caco-2 [11]): 0.366 nmol/mL; Activity (Caco-2 [12]): 0.404 nmol/mL
NS(=O)(=O)c1ccc(Nc2nc3nc(=O)[nH]c(-c4ccccc4)c3s2)cc1	0.371	0.237	0.285	0.229	0.227	334 nM	–
COc1cccc2c1C(=O)c1c(O)c3c(c(O)c1C2=O)C[C@@](O)(C(=O)CO)C[C@@H]3O[C@H]1C[C@H](N)[C@H](O)[C@H](C)O1 [DOXORUBICIN]	0.814	0.597	0.663	0.552	0.343	63300 nM	Activity (Caco-2 [13]): 41.65 pg/mL; Activity (Caco-2 [14]): 56.41 pg/mL; Activity (Caco-2 [15]): 95.8 pg/mL; Activity (Caco-2 [16]): 0.251 nmol/mL; Activity (Caco-2 [17]): 0.26 nmol/mL; Activity (Caco-2 [18]): 0.272 nmol/mL
O=c1[nH]cc(F)c(=O)[nH]1 [FLUOROURACIL]	0.405	0.31	0.325	0.525	0.254	31000 nM	Activity (Caco-2 [19]): 66.2 pg/mL; Activity (Caco-2 [20]): 140.1 pg/mL; Activity (Caco-2 [21]): 287.7 pg/mL; Activity (Caco-2 [16]): 0.8 nmol/mL; Activity (Caco-2 [22]): 0.92 nmol/mL; Activity (Caco-2 [23]): 0.73 nmol/mL
